Published values from different studies.
Target: Protein kinase C theta type (PRKCQ, Homo sapiens, UniProt Q04759)

Nc1ncnc2occ(-c3ccc(NC(=O)Nc4cc(C(F)(F)F)ccc4F)cc3)c12 — remaining signal (cell-free assay; 20 µM): 13%
COc1cc(Cl)c(C(=O)N[C@@H](CN[C@H]2CC[C@@H](N)CC2)Cc2ccc(C#N)cc2)cc1-c1ccc(CN[C@H](C)c2ccc(C)cc2)o1 — remaining activity (enzyme activity, inhibitor; 1 µM): 106%
Cc1cnc(NC2CCOCC2)nc1-n1cnc(C(=O)NC(CN)c2cc(F)cc(Cl)c2)c1 (centres unmarked) — remaining activity (enzyme activity, inhibitor, radiometric; 1 µM): 99%
CS(=O)(=O)c1cc(C2(NC(=O)c3cncc4c3cnn4-c3ccc(F)cc3)CC2)ccn1 — remaining binding (cell-free assay, competition with immobilised ligand; 1 µM): 99%
CN1CC(Oc2cnc(C#N)cc2-c2ccn3nc(NC(=O)C4CC4)cc3c2)C1 — inhibition (enzyme activity, inhibitor; 1 µM): -2%
O=C(O)c1cc(-c2ccc(C3CCNCC3)cc2)c2ccc(-c3ccc(C(F)(F)F)cc3)cc2c1 — remaining binding (cell-free assay, competition with immobilised ligand; 1 µM): 100%
F[C@@H]1CCN(c2nccc(-c3cnn4ncccc34)n2)C1 — remaining binding (binding; 1 µM): 100%
COc1cc2ncnc(Nc3ccc(Oc4ccccc4)c(C)c3C)c2cc1OC — inhibition (enzyme activity, inhibitor; 1 µM): 8%
Cn1cnc(Br)c1C1=CN(c2ncnc3[nH]cnc23)CCS1 — inhibition (enzyme activity, inhibitor, radiometric; 2 µM): 97.9%
CNCc1ccc(-c2cc(-c3nc(-c4ccc(S(=O)(=O)C(C)C)cc4)cnc3N)on2)cc1 — inhibition (enzyme activity, inhibitor; 2 µM): 0%
CC(C)(C)c1nc2c(s1)c1nc(N)ncc1c1ccc(NS(=O)(=O)c3c(F)cccc3F)c(F)c12 — remaining activity (enzyme activity, inhibitor, radiometric; 1 µM): 115%
Cc1ccc(NC(=O)c2ccc(C)c(C(F)(F)F)c2)cc1C#Cc1nn(C2CCC(O)CC2)c2ncnc(N)c12 (centres unmarked) — remaining signal (cell-free assay; 10 µM): 103%
C[C@@H]1CCN(C(=O)CC#N)C[C@@H]1N(C)c1ncnc2[nH]ccc12 — remaining signal (cell-free assay; 0.5 µM): 89%
CCS(=O)(=O)c1cc2cc(C[C@@](O)(CC(C)(C)c3ccc(F)cc3C(N)=O)C(F)(F)F)[nH]c2cn1 — remaining binding (cell-free assay, competition with immobilised ligand; 1 µM): 97%
O=C(Nc1cnn(-c2csc(C(=O)NC3COC3)c2)c1)Nc1c(F)cccc1Cl — remaining activity (enzyme activity, inhibitor; 5 µM): 94.7%
COc1ccc2c(c1)O[C@H](c1ccc(OC)c(OC)c1)C[C@@H]2NC(=O)C1(c2ccc3c(c2)OC(F)(F)O3)CC1 — remaining binding (cell-free assay, competition with immobilised ligand; 1 µM): 100%
Cn1cncc1C1=CN(c2ncnc3[nH]cnc23)CCS1 — inhibition (enzyme activity, inhibitor, radiometric; 2 µM): 97.9%
CC[C@H](CO)Nc1nc(NCc2ccccc2)c2ncn(C(C)C)c2n1 — remaining signal (cell-free assay; 0.5 µM): 90%
C[C@@H](N)[C@H]1CC[C@H](C(=O)Nc2ccncc2)CC1 — inhibition (enzyme activity, inhibitor, TR-FRET; 10 µM): 82.7%
CC(C)c1ccc(NC(=O)c2cccs2)c(-c2nc3ccccc3[nH]c2=O)c1 — activity vs control (enzyme activity, inhibitor; 1 µM): 83%
N#CCCc1ccc2c(c1)-c1[nH]c3ccc([N+](=O)[O-])cc3c1CC(=O)N2 — remaining signal (cell-free assay; 0.5 µM): 111%
Nc1cnc(N2CCc3cc(S(=O)(=O)Nc4c(F)cc(Cl)cc4F)cc(N4CCCC4=O)c32)nc1 — remaining binding (cell-free assay, competition with immobilised ligand; 1 µM): 89%
Cc1ccc(Nc2nccc(N(C)c3ccc4c(C)n(C)nc4c3)n2)cc1S(N)(=O)=O — inhibition (enzyme activity, inhibitor; 10 µM): -3%
CO[C@@H](C)c1c(Nc2ccc([C@@H](N(C)C(=O)C3CCS(=O)(=O)CC3)C(F)(F)F)cc2)cnc2cc(Cl)nn12 — remaining binding (cell-free assay, competition with immobilised ligand; 1 µM): 98%
CN(C)C1CCN(CC#Cc2nn(C3CCCC3)c3nc(NCc4ccccc4)ncc23)C1 (centres unmarked) — inhibition (enzyme activity, inhibitor, FRET; 1 µM): 19%
Cc1c[nH]c2nccc(Oc3c(F)cc(Nc4cc(Cl)nc(N)n4)cc3F)c12 — remaining binding (cell-free assay, competition with immobilised ligand; 0.1 µM): 66%
CNC(=O)c1cc(Oc2ccc(NC(=O)Nc3ccc(Cl)c(C(F)(F)F)c3)cc2)ccn1 — inhibition (enzyme activity, inhibitor; 10 µM): -12%
COc1cc2c(Nc3ccc(Br)cc3F)ncnc2cc1OCC1CCN(C)CC1 — remaining signal (cell-free assay; 0.5 µM): 100%
O=C(NCc1ncc(C(F)(F)F)cc1Cl)c1ccc2c(c1)C1(CCS(=O)(=O)CC1)[C@H](C1CC1)N2S(=O)(=O)c1ccc(F)cc1 — remaining binding (cell-free assay, competition with immobilised ligand; 1 µM): 100%
